Data from ChEMBL document CHEMBL1139738, “Pyridine-3-propanoic acids: Discovery of dual PPARalpha/gamma agonists as antidiabetic agents” (Bioorg Med Chem Lett, 2006).

Key:
[1] = molecular target: T1, Peroxisome proliferator-activated receptor alpha (Homo sapiens) (UniProt Q07869); assay: Agonist activity at human PPAR alpha in a HepG2 cells by PPAR-GAL4 transactivation assay relative to GW-2331; format: functional, cell-based
T1 sequence (whole entry): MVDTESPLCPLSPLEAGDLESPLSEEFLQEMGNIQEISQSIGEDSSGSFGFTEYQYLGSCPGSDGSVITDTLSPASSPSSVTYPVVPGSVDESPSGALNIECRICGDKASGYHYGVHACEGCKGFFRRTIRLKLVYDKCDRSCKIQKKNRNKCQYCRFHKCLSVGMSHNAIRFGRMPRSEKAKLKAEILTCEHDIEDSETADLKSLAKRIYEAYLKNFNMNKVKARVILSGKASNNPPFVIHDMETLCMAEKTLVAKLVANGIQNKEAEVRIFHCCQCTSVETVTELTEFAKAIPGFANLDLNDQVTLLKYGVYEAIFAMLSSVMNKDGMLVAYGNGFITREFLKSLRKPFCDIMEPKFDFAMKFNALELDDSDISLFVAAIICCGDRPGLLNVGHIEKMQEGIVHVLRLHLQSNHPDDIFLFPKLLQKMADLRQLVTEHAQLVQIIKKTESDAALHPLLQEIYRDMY

[2] = molecular target: T2, Peroxisome proliferator-activated receptor alpha (Homo sapiens, UniProt Q07869); assay: Displacement of radiolabeled GW-2331 from human PPAR alpha by SPA binding assay
T2 sequence (Q07869 whole entry): T1 sequence (whole entry)

[3] = molecular target: T2, Peroxisome proliferator-activated receptor alpha; assay: Agonist activity at human PPAR alpha in a HepG2 cells by PPAR-GAL4 transactivation assay; format: functional, cell-based
[4] = molecular target: T3, Peroxisome proliferator-activated receptor gamma (Homo sapiens, UniProt P37231); assay: Displacement of radiolabeled darglitazone from human PPAR gamma by SPA binding assay
T3 sequence (P37231 whole entry): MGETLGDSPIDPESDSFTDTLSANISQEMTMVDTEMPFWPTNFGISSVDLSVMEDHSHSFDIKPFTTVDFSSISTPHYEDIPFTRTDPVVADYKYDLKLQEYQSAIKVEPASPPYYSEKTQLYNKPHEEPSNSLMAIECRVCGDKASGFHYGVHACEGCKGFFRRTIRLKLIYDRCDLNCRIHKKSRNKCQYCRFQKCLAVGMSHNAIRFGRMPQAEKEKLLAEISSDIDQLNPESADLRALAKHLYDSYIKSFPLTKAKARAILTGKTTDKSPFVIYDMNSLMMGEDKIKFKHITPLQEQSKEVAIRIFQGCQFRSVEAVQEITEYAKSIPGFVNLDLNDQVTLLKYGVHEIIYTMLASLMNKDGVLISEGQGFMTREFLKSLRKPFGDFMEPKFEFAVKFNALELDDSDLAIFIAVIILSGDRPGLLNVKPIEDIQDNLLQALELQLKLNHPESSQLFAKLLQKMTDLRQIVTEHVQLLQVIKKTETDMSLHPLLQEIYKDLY

[5] = molecular target: T3, Peroxisome proliferator-activated receptor gamma; assay: Agonist activity at human PPAR gamma in a HepG2 cells by PPAR-GAL4 transactivation assay; format: functional, cell-based
[6] = molecular target: T1, Peroxisome proliferator-activated receptor alpha (Homo sapiens); assay: Displacement of radiolabeled GW-2331 from human PPAR alpha by SPA assay at 100 uM
How it was run: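 Scintillation proximity assay on human PPARα using radiolabelled GW2331 as the displaced ligand, following published procedures. Single-concentration lines report percent displacement at the stated test concentration; Ki was determined for compounds with a full curve.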

[7] = Half life in orally dosed Sprague-Dawley rat; format: ADME, organism-based; details: in vivo, po
How it was run: (§1)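 Pharmacokinetics in male Sprague–Dawley rats given iv and oral doses. Outputs are iv clearance (mL/min/kg), oral half-life, dose-normalized oral AUC (h μg/mL) and oral bioavailability (%).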

Mus musculus [8] = assay: Increase in body weight in orally dosed db/db mouse at 0.03 mg/kg after 8 days relative to control; format: functional; details: route oral
How it was run: (§2)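 Male db/db mice, 7 weeks old, with lean controls, given vehicle or compound by oral gavage once daily for 8 days. Plasma glucose, triglycerides, hematocrit and body weight measured before dosing on day −1 and 2 h post-dose on day 8. Percent change is expressed versus vehicle control, with significance at p < 0.05.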

Mus musculus [9] = assay: Reduction of plasma triglycerides in orally dosed db/db mouse at 0.03 mg/kg after 8 days relative to control; format: functional; design: scale not given: the % may be the effect or the level left; details: route oral; how it was run: as §2
Mus musculus [10] = assay: Reduction of hematocrit in orally dosed db/db mouse at 1 mg/kg after 8 days relative to control; format: functional; design: scale not given: the % may be the effect or the level left; details: route oral; how it was run: as §2
[11] = Oral bioavailability in Sprague-Dawley rat; format: ADME, organism-based; details: in vivo; how it was run: as §1
Mus musculus [12] = assay: Reduction of plasma glucose in orally dosed db/db mouse at 0.03 mg/kg after 8 days relative to control; format: functional; design: scale not given: the % may be the effect or the level left; details: route oral; how it was run: as §2
[13] = Clearance in iv dosed Sprague-Dawley rat; format: ADME, organism-based; details: in vivo; how it was run: as §1
Mus musculus [14] = assay: Reduction of plasma glucose in orally dosed db/db mouse at 1 mg/kg after 8 days relative to control; format: functional; design: scale not given: the % may be the effect or the level left; details: route oral; how it was run: as §2
Mus musculus [15] = assay: Increase in body weight in orally dosed db/db mouse at 1 mg/kg after 8 days relative to control; format: functional; details: route oral; how it was run: as §2
Mus musculus [16] = assay: Reduction of hematocrit in orally dosed db/db mouse at 0.03 mg/kg after 8 days relative to control; format: functional; design: scale not given: the % may be the effect or the level left; details: route oral; how it was run: as §2
Mus musculus [17] = assay: Reduction of plasma triglycerides in orally dosed db/db mouse at 1 mg/kg after 8 days relative to control; format: functional; design: scale not given: the % may be the effect or the level left; details: route oral; how it was run: as §2

| SMILES | %max [1] [%] | Ki [2] [nM] | EC50 [3] [nM] | other results |
| --- | --- | --- | --- | --- |
| Cc1oc(-c2ccccc2)nc1CCOc1ccc(CC(C)(C)C(=O)O)cn1 | 112 | 6800 | 534 |  |
| Cc1oc(-c2ccccc2)nc1CCOc1ccc(CC(C(=O)O)C(C)C)cn1 (stereo not given) | 93 | 4100 | 426 |  |
| Cc1oc(-c2ccc(C(F)(F)F)cc2)nc1CCOc1ccc(CC2(C(=O)O)CCCO2)cn1 (stereo not given) | 143 | 21 | 11 |  |
| COC(Cc1ccc(OCCc2ccc(Oc3cccc(Cl)c3)cc2C)nc1)C(=O)O (stereo not given) | 100 | 13 | 133 | Ki [4]: 15 nM; EC50 [5]: 50 nM |
| CN(CCOc1ccc(CC2SC(=O)NC2=O)cc1)c1ccccn1 (stereo not given) | 6 |  |  |  |
| COC(Cc1ccc(OCCc2nc(-c3ccccc3)oc2C)nc1)C(=O)O (stereo not given) | 95 | 180 | 83 |  |
| Cc1oc(-c2ccccc2)nc1CCOc1ccc(CC2(C(=O)O)CCOC2)cn1 (stereo not given) |  |  |  | inhibition [6]: 33%; Ki [4]: 17000 nM |
| Cc1oc(-c2cccc(C(F)(F)F)c2)nc1CCOc1ccc(CC2(C(=O)O)CCCO2)cn1 (stereo not given) | 81 | 100 | 8 |  |
| Cc1oc(-c2ccccc2)nc1CCOc1ccc(C[C@]2(C(=O)O)CCCO2)cn1 | 89 | 32 | 165 | half-life [7]: 4.7 h; Activity (Mus musculus [8]): 11.7%; Activity (Mus musculus [9]): 67%; Activity (Mus musculus [10]): 8.7%; bioavailability [11]: 59%; Activity (Mus musculus [12]): 37%; clearance [13]: 2.5 mL/min/kg; Activity (Mus musculus [14]): 99%; Activity (Mus musculus [15]): 15.7%; Activity (Mus musculus [16]): 7.2%; Activity (Mus musculus [17]): 147% |
| COc1cccc(-c2nc(CCOc3ccc(CC4(C(=O)O)CCCO4)cn3)c(C)o2)c1 (stereo not given) | 104 | 215 | 90 |  |
| Cc1oc(-c2ccccc2)nc1CCOc1ccc(CC2(C(=O)O)CCCCO2)cn1 (stereo not given) | 96 | 78 | 228 |  |
| Cc1oc(-c2ccccc2)nc1CCOc1ccc(CC2(C(=O)O)CCC2)cn1 | 94 | 633 | 238 | Ki [4]: 394 nM; EC50 [5]: 125 nM |
| Cc1oc(-c2ccc(Cl)cc2)nc1CCOc1ccc(CC2(C(=O)O)CCCO2)cn1 (stereo not given) | 87 | 14 | 10 |  |
| Cc1cccc(-c2nc(CCOc3ccc(CC4(C(=O)O)CCCO4)cn3)c(C)o2)c1 (stereo not given) | 86 | 277 | 134 |  |
| CCC(Cc1ccc(OCCc2nc(-c3ccccc3)oc2C)nc1)C(=O)O (stereo not given) | 106 | 1300 | 150 |  |
| Cc1ccc(-c2nc(CCOc3ccc(CC4(C(=O)O)CCCO4)cn3)c(C)o2)cc1 (stereo not given) | 84 | 31 | 23 |  |
